In brackets after ≈: the same amount, converted by molar mass.
Assays:
Staphylococcus aureus [1] = assay: Antibacterial activity against Staphylococcus aureus ATCC 6538 after 24 hrs by microdilution method; format: functional; conditions: ATCC 6538, 24 h
How it was run: (§1)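 Broth microdilution in 96-well plates. Bacterial suspensions were adjusted in sterile saline to 1.0 × 10⁵ CFU/ml, prepared daily and kept at 4 °C. Compound was added to LB broth with 1.0 × 10⁴ CFU per well and shaken at 160 rpm for 24 h at […] (so in the source). MIC is the lowest concentration with no visible growth under a binocular microscope. OD655 was also read. Duplicate, repeated three times.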

Bacillus cereus [2] = assay: Antibacterial activity against clinical isolate of Bacillus cereus after 24 hrs by microdilution method; format: functional; how it was run: as §1
Micrococcus flavus [3] = assay: Antibacterial activity against Micrococcus flavus ATCC 10240 after 24 hrs by microdilution method; format: functional; conditions: ATCC 10240, 24 h; how it was run: as §1
Listeria monocytogenes [4] = assay: Antibacterial activity against Listeria monocytogenes NCTC 7973 after 24 hrs by microdilution method; format: functional; conditions: NCTC 7973, 24 h; how it was run: as §1
Pseudomonas aeruginosa [5] = assay: Antibacterial activity against Pseudomonas aeruginosa ATCC 27853 after 24 hrs by microdilution method; format: functional; conditions: ATCC 27853, 24 h; how it was run: as §1
Salmonella typhimurium [6] = assay: Antibacterial activity against Salmonella Typhimurium ATCC 13311 after 24 hrs by microdilution method; format: functional, Salmonella enterica subsp. enterica serovar Typhimurium; conditions: Salmonella enterica, ATCC 13311, 24 h; how it was run: as §1
Escherichia coli [7] = assay: Antibacterial activity against Escherichia coli ATCC 35210 after 24 hrs by microdilution method; format: functional; conditions: ATCC 35210, 24 h; how it was run: as §1
Enterococcus faecalis [8] = assay: Antibacterial activity against Enterococcus faecalis isolated from human after 24 hrs by microdilution method; format: functional; how it was run: as §1
Staphylococcus aureus [9] = assay: Antibacterial activity against Staphylococcus aureus ATCC 6538 incubated for 24 hrs followed by serial sub-cultivation for 24 hrs by microdilution method; format: functional; conditions: ATCC 6538, 24 h
How it was run: (§2)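 MBC: after the 24 h LB broth microdilution (1.0 × 10⁴ CFU per well, 160 rpm), wells were serially sub-cultured into fresh broth plates and incubated a further 24 h. MBC is the lowest concentration with no visible growth, taken as 99.5% killing of the original inoculum. Duplicate, repeated three times.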

Bacillus cereus [10] = assay: Antibacterial activity against clinical isolate of Bacillus cereus incubated for 24 hrs followed by serial sub-cultivation for 24 hrs by microdilution; format: functional; how it was run: as §2
Micrococcus flavus [11] = assay: Antibacterial activity against Micrococcus flavus ATCC 10240 incubated for 24 hrs followed by serial sub-cultivation for 24 hrs by microdilution; format: functional; conditions: ATCC 10240, 24 h; how it was run: as §2
Listeria monocytogenes [12] = assay: Antibacterial activity against Listeria monocytogenes NCTC 7973 incubated for 24 hrs followed by serial sub-cultivation for 24 hrs by microdilution; format: functional; conditions: NCTC 7973, 24 h; how it was run: as §2
Pseudomonas aeruginosa [13] = assay: Antibacterial activity against Pseudomonas aeruginosa ATCC 27853 incubated for 24 hrs followed by serial sub-cultivation for 24 hrs by microdilution; format: functional; conditions: ATCC 27853, 24 h; how it was run: as §2
Salmonella typhimurium [14] = assay: Antibacterial activity against Salmonella Typhimurium ATCC 13311 incubated for 24 hrs followed by serial sub-cultivation for 24 hrs by microdilution; format: functional, Salmonella enterica subsp. enterica serovar Typhimurium; conditions: Salmonella enterica, ATCC 13311, 24 h; how it was run: as §2
Escherichia coli [15] = assay: Antibacterial activity against Escherichia coli ATCC 35210 incubated for 24 hrs followed by serial sub-cultivation for 24 hrs by microdilution; format: functional; conditions: ATCC 35210, 24 h; how it was run: as §2
Enterococcus faecalis [16] = assay: Antibacterial activity against Enterococcus faecalis isolated from human incubated for 24 hrs followed by serial sub-cultivation for 24 hrs by microdilution; format: functional; how it was run: as §2
Aspergillus ochraceus [17] = assay: Antifungal activity against Aspergillus ochraceus ATCC 12066 after 72 hrs by serial dilution technique; format: functional; conditions: ATCC 12066, 72 h
How it was run: (§3)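 Modified microdilution in 96-well plates. Fungi were kept on malt agar at 4 °C. Spores were washed off in sterile 0.85% saline with 0.1% Tween 80. Compounds were dissolved at 1 mg/ml in 5% DMSO with 0.1% Tween 80 and added to malt broth with inoculum. Plates were shaken at 160 rpm for 72 h at 28 °C. Duplicate, repeated three times.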

Aspergillus niger [18] = assay: Antifungal activity against Aspergillus niger ATCC 6275 after 72 hrs by serial dilution technique; format: functional; conditions: ATCC 6275, 72 h; how it was run: as §3
Aspergillus flavus [19] = assay: Antifungal activity against Aspergillus flavus ATCC 9643 after 72 hrs by serial dilution technique; format: functional; conditions: ATCC 9643, 72 h; how it was run: as §3
Talaromyces funiculosus [20] = assay: Antifungal activity against Penicillium funiculosum ATCC 36839 after 72 hrs by serial dilution technique; format: functional; conditions: ATCC 36839, 72 h; how it was run: as §3
Penicillium ochrochloron [21] = assay: Antifungal activity against Penicillium ochrochloron ATCC 9112 after 72 hrs by serial dilution technique; format: functional; conditions: ATCC 9112, 72 h; how it was run: as §3
Trichoderma viride [22] = assay: Antifungal activity against Trichoderma viride IAM 5061 after 72 hrs by serial dilution technique; format: functional; conditions: IAM 5061, 72 h; how it was run: as §3
Candida albicans [23] = assay: Antifungal activity against Candida albicans isolated from human after 72 hrs by serial dilution technique; format: functional; how it was run: as §3
Aspergillus ochraceus [24] = assay: Antifungal activity against Aspergillus ochraceus ATCC 12066 incubated for 72 hrs followed by serial sub-cultivation for 72 hrs by serial dilution technique; format: functional; conditions: ATCC 12066, 72 h
How it was run: (§4)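 MFC: material from 72 h malt broth microdilution wells was serially sub-cultured into fresh broth plates and incubated a further 72 h at 28 °C. Fungicidal concentration is taken from growth after sub-culture. Duplicate, repeated three times.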

Aspergillus fumigatus [25] = assay: Antifungal activity against Aspergillus fumigatus isolated from human incubated for 72 hrs followed by serial sub-cultivation for 72 hrs by serial dilution technique; format: functional; how it was run: as §4
Aspergillus niger [26] = assay: Antifungal activity against Aspergillus niger ATCC 6275 incubated for 72 hrs followed by serial sub-cultivation for 72 hrs by serial dilution technique; format: functional; conditions: ATCC 6275, 72 h; how it was run: as §4
Aspergillus flavus [27] = assay: Antifungal activity against Aspergillus flavus ATCC 9643 incubated for 72 hrs followed by serial sub-cultivation for 72 hrs by serial dilution technique; format: functional; conditions: ATCC 9643, 72 h; how it was run: as §4
Talaromyces funiculosus [28] = assay: Antifungal activity against Penicillium funiculosum ATCC 36839 incubated for 72 hrs followed by serial sub-cultivation for 72 hrs by serial dilution technique; format: functional; conditions: ATCC 36839, 72 h; how it was run: as §4
Penicillium ochrochloron [29] = assay: Antifungal activity against Penicillium ochrochloron ATCC 9112 incubated for 72 hrs followed by serial sub-cultivation for 72 hrs by serial dilution technique; format: functional; conditions: ATCC 9112, 72 h; how it was run: as §4
Trichoderma viride [30] = assay: Antifungal activity against Trichoderma viride IAM 5061 incubated for 72 hrs followed by serial sub-cultivation for 72 hrs by serial dilution technique; format: functional; conditions: IAM 5061, 72 h; how it was run: as §4
Candida albicans [31] = assay: Antifungal activity against Candida albicans isolated from human incubated for 72 hrs followed by serial sub-cultivation for 72 hrs by serial dilution technique; format: functional; how it was run: as §4
Pseudomonas aeruginosa [32] = assay: Ratio of ampicillin MIC to compound MIC for Pseudomonas aeruginosa ATCC 27853; format: functional
Aspergillus ochraceus [33] = assay: Ratio of bifonazole to compound for Aspergillus ochraceus ATCC 12066; format: functional
Aspergillus niger [34] = assay: Ratio of bifonazole to compound for Aspergillus niger ATCC 6275; format: functional
Talaromyces funiculosus [35] = assay: Ratio of bifonazole to compound for Penicillium funiculosum ATCC 36839; format: functional
Penicillium ochrochloron [36] = assay: Ratio of bifonazole to compound for Penicillium ochrochloron ATCC 9112; format: functional
Trichoderma viride [37] = assay: Ratio of bifonazole to compound for Trichoderma viride IAM 5061; format: functional
Candida albicans [38] = assay: Ratio of bifonazole to compound for Candida albicans isolated from human; format: functional
Aspergillus ochraceus [39] = assay: Ratio of ketoconazole to compound for Aspergillus ochraceus ATCC 12066; format: functional
Aspergillus fumigatus [40] = assay: Ratio of ketoconazole to compound for Aspergillus fumigatus isolated from human; format: functional
Penicillium ochrochloron [41] = assay: Ratio of ketoconazole to compound for Penicillium ochrochloron ATCC 9112; format: functional
Candida albicans [42] = assay: Ratio of ketoconazole to compound for Candida albicans isolated from human; format: functional
Aspergillus ochraceus [43] = assay: Antifungal activity against Aspergillus ochraceus after 72 hrs by serial dilution technique

MIC (Staphylococcus aureus [1]): 94.6 µM (≈ 30 µg/mL)
MIC (Bacillus cereus [2]): 63.1 µM (≈ 20 µg/mL)
MIC (Micrococcus flavus [3]): 94.6 µM (≈ 30 µg/mL)
MIC (Listeria monocytogenes [4]): 94.6 µM (≈ 30 µg/mL)
MIC (Pseudomonas aeruginosa [5]): 47.3 µM (≈ 15 µg/mL)
MIC (Salmonella typhimurium [6]): 47.3 µM (≈ 15 µg/mL)
MIC (Escherichia coli [7]): 94.6 µM (≈ 30 µg/mL)
MIC (Enterococcus faecalis [8]): 47.3 µM (≈ 15 µg/mL)
MIC (Aspergillus ochraceus [17]): 63.1 µM (≈ 20 µg/mL)
MIC (Aspergillus niger [18]): 47.3 µM (≈ 15 µg/mL)
MIC (Aspergillus flavus [19]): 63.1 µM (≈ 20 µg/mL)
MIC (Talaromyces funiculosus [20]): 31.5 µM (≈ 10 µg/mL)
MIC (Penicillium ochrochloron [21]): 63.1 µM (≈ 20 µg/mL)
MIC (Trichoderma viride [22]): 47.3 µM (≈ 15 µg/mL)
MIC (Candida albicans [23]): 31.5 µM (≈ 10 µg/mL)
MIC (Aspergillus ochraceus [43]): 47.3 µM (≈ 15 µg/mL)
SMILES: CCNc1nc(C)c(C(=O)/C=C/c2ccc([N+](=O)[O-])cc2)s1
MBC (Staphylococcus aureus [9]): 94.6 µM (≈ 30 µg/mL)
MBC (Bacillus cereus [10]): 94.6 µM (≈ 30 µg/mL)
MBC (Micrococcus flavus [11]): 94.6 µM (≈ 30 µg/mL)
MBC (Listeria monocytogenes [12]): 94.6 µM (≈ 30 µg/mL)
MBC (Pseudomonas aeruginosa [13]): 63.1 µM (≈ 20 µg/mL)
MBC (Salmonella typhimurium [14]): 63.1 µM (≈ 20 µg/mL)
MBC (Escherichia coli [15]): 94.6 µM (≈ 30 µg/mL)
MBC (Enterococcus faecalis [16]): 63.1 µM (≈ 20 µg/mL)
MFC (Aspergillus ochraceus [24]): 78.8 µM (≈ 25 µg/mL)
MFC (Aspergillus fumigatus [25]): 63.1 µM (≈ 20 µg/mL)
MFC (Aspergillus niger [26]): 63.1 µM (≈ 20 µg/mL)
MFC (Aspergillus flavus [27]): 78.8 µM (≈ 25 µg/mL)
MFC (Talaromyces funiculosus [28]): 63.1 µM (≈ 20 µg/mL)
MFC (Penicillium ochrochloron [29]): 78.8 µM (≈ 25 µg/mL)
MFC (Trichoderma viride [30]): 63.1 µM (≈ 20 µg/mL)
MFC (Candida albicans [31]): 63.1 µM (≈ 20 µg/mL)
Ratio (Pseudomonas aeruginosa [32]): 10
Ratio (Aspergillus ochraceus [33]): 10
Ratio (Aspergillus niger [34]): 10
Ratio (Talaromyces funiculosus [35]): 10
Ratio (Penicillium ochrochloron [36]): 10
Ratio (Trichoderma viride [37]): 10
Ratio (Candida albicans [38]): 10
Ratio (Aspergillus ochraceus [39]): 10
Ratio (Aspergillus fumigatus [40]): 10
Ratio (Penicillium ochrochloron [41]): 10
Ratio (Candida albicans [42]): 10

From ChEMBL document CHEMBL1926569, “Novel (E)-1-(4-methyl-2-(alkylamino)thiazol-5-yl)-3-arylprop-2-en-1-ones as potent antimicrobial agents” (2011)
